Like-named read-outs stand apart in the source and are kept apart here.
Columns and labels:
[1] = Metabolite profiling in pooled fecal homogenate; format: in vivo, human; conditions: subjects on hemodialysis
[2] = format: in vivo, human; conditions: for total radioactivity in whole blood lower than that in plasma: based on mean Cmax and AUCinf; for time to maximum concentration (post-dose): single IV bolus
Summary of the method: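 Six healthy and six HD adult males received one 1 mL IV bolus of [14C]-labelled test compound in 0.9% NaCl: 100 μCi, about 200 μg, 1.7–3.0 μg/kg. HD subjects were dosed via the dialysis port after the last weekly dialysis. Plasma aliquots were counted by LSC; whole blood was combusted in an oxidizer before LSC. Results were converted to ng-eq. Noncompartmental analysis used actual sample times and dose: Cmax, tmax, AUClast, AUCinf, t1/2, CL, Vz.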

[3] = Safety: adverse events in the phase 1 study; format: in vivo, human
[4] = Mass balance: recovery of radioactive dose in urine, feces and dialysate; format: in vivo, human; conditions: subjects on hemodialysis; sum of all dialysis treatments (3 times per week, 4 h); total radioactivity (LSC); mean, n = 6
[5] = system: other receptors, ion channels, or transporters; conditions: other than kappa-opioid receptor; cited from earlier work
[6] = cited from earlier work
[7] = system: CYP1A2, CYP2C19, CYP2C8, CYP2C9, CYP2D6, or CYP3A; conditions: human hepatic microsomes or in vitro hepatocytes; cited from earlier work

CC(C)C[C@@H](NC(=O)[C@@H](Cc1ccccc1)NC(=O)[C@H](N)Cc1ccccc1)C(=O)N[C@H](CCCCN)C(=O)N1CCC(N)(C(=O)O)CC1 [Difelikefalin, 4-amino-1-[(2R)-6-amino-2-[[(2R)-2-[[(2R)-2-[[(2R)-2-amino-3-phenylpropanoyl]amino]-3-phenylpropanoyl]amino]-4-methylpentanoyl]amino]hexanoyl]piperidine-4-carboxylic acid]
share of total radioactivity excreted in feces recovered as unchanged difelikefalin [1]: 84.8% | total radioactivity in whole blood lower than that in plasma ([2]; healthy subjects): ~45% | time to maximum concentration (post-dose) ([2]; healthy subjects, plasma total radioactivity): 5 min | mean AUC, subjects on HD versus healthy subjects ([2]; plasma total radioactivity, ratio of mean AUC, HD higher): approximately 11 fold | total radioactivity in whole blood lower than that in plasma ([2]; subjects on hemodialysis): approximately 38% | time to maximum concentration (post-dose) ([2]; subjects on hemodialysis, plasma total radioactivity): 5 min | TEAEs considered by the investigator unrelated to study treatment ([3]; all 12 participants): 17 of 24 | subjects reporting treatment-emergent AEs (TEAEs) ([3]; healthy subjects, of n = 6): three of the six | Percent of dose recovered in dialysate [4]: 19.5% | activity at other receptors, ion channels, or transporters [5]: no activity at other receptors, ion channels, or transporters | abuse potential, physical dependence, respiratory depression [6]: no abuse potential, no physical dependence, and no respiratory depression effects | metabolism by cytochrome P450 (CYP) enzymes [7]: not metabolized
